A word on the Tmax: it is the time from dosing to the highest level.

Read-outs that look alike come from different tables or passages of the source.

Data on 2 compounds can be found in paper PMC11937985 (Journal of Clinical Pharmacology, 2024).

Data set [1] in a line: Safety and tolerability assessment in the phase 1 study. The format is in vivo, human. In a few lines:
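Healthy postmenopausal smokers and nonsmokers received oral test compound 30 mg on Day 1 after a 10-h fast. Oral fluvoxamine 50 mg was given on Day 3 evening, twice daily on Days 4–9, and on Day 10 morning. On Day 7 the test compound was co-dosed fasted. AEs were recorded from consent to end of study, in all subjects dosed at least once.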

The conditions of data set [2]: 20‐ to 60‐mg dose range; cited from earlier work.
Data set [3] is classed as in vitro ADME, human. As to conditions: preliminary assay; rate of degradation could not be determined precisely.
For data set [4] the following is noted: fezolinetant 45 mg, pooled 12-week data, cited from earlier work.
Data set [5] is classed as in vivo, human.
[6] abbreviates: fezolinetant + fluvoxamine vs fezolinetant alone.

For `COCCCC/C(=N\OCCN)c1ccc(C(F)(F)F)cc1` [fluvoxamine], in data set [1] (18 subjects), the “dizziness (TEAE), subjects reporting” value is given as “one subject”; the “erythema (TEAE), subjects reporting” value was 11.1%; the “orthostatic intolerance (TEAE), subjects reporting” value was “one subject”; the “subjects with TEAE considered drug related by the investigator” value amounted to 5.6%.

As to `Cc1nsc(-c2nnc3n2CCN(C(=O)c2ccc(F)cc2)[C@@H]3C)n1` [Fezolinetant], in data set [2], the “dose dependence of Cmax and total exposure (AUC)” value is listed as “increased linearly”. In addition, the metabolic stability result in data set [3] is reported as “highly stable”. Besides, the “subjects with TEAEs, overall” value in data set [1] (all treatment periods, 18 TEAEs, 18 subjects enrolled) is reported as 44.4%. Also, the safety and tolerability result in data set [1] (single oral 30-mg dose of fezolinetant co-administered with fluvoxamine, healthy postmenopausal women) is “safe and well tolerated”. The “LS mean difference in VMS frequency versus placebo” value is recorded as −3.48 in data set [4] (current smokers) and −2.32 in data set [4] (former/never smokers). For the same compound, the Tmax in data set [5] (female, human, plasma, oral, 30 mg) is 1 h. Further, the “tmax, Median [min–max]” value in data set [5] (fezolinetant 30 mg + fluvoxamine, nonsmoker n = 9) was 1.50 [1.00‐4.00] h; in data set [5] (fezolinetant 30 mg + fluvoxamine, smoker n = 9) it was 1.50 [1.48‐4.00] h; in data set [5] (fezolinetant 30 mg alone, nonsmoker n = 9), 1.00 [0.983‐2.00] h; in data set [5] (fezolinetant 30 mg alone, smoker n = 9), 1.00 [1.00‐1.50] h. The “increase in half-life on co-administration with fluvoxamine” value in data set [5] (setting [6]) is recorded as about 5.6 fold. Moreover, in data set [5] (setting [6]), the “increase in total exposure on co-administration with fluvoxamine” value is “approximately 9 fold”. Further, in data set [5] (smokers vs nonsmokers), the “exposure decrease by smoking” value is listed as “about 50%”.
